Assays:
Rattus norvegicus [1] = experiment: Antiinflammatory activity in albino rat assessed as inhibition of carrageenan-induced paw edema at 0.28 mmol/kg, po administered 30 mins prior to carrageenan-challenge measured after 4 hrs relative to control; format: functional
How it was run: (§1)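 Male albino rats in groups of four were fasted 24 h with water allowed. Dosing was oral at 0.28 mmol/kg, suspended in 0.5% w/v CMC; controls got CMC alone. After 30 min, 0.1 ml of 1% carrageenan in saline went subplantar into the right hind paw and saline into the left. Paw thickness was read by caliper before and at 1–5 h. % inhibition = [(VR−VL)control−(VR−VL)treated]/(VR−VL)control ×100. Mean ± SEM, n = 4, one-way ANOVA vs control.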

Rattus norvegicus [2] = experiment: Ulcerogenic activity in albino rat carrageenan-induced paw edema model assessed as ulcer index at 0.28 mmol/kg, po (reference value: 0.60 +/- 0.05); format: toxicity, organism-based; details: in vivo
How it was run: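 Rats given the compound orally at 0.28 mmol/kg, suspended in 0.5% aqueous CMC; vehicle-only control, n = 4 per group. Gastric ulcers graded by area: I (<1 mm²), II (1–3 mm²), III (>3 mm²). Ulcer index = 1×(level I count) + 2×(level II) + 3×(level III). Mean ± SEM, one-way ANOVA versus control.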

Rattus norvegicus [3] = experiment: Antiinflammatory activity in albino rat assessed as inhibition of carrageenan-induced paw edema at 0.28 mmol/kg, po administered 30 mins prior to carrageenan-challenge measured after 5 hrs relative to control; format: functional; how it was run: as §1
Rattus norvegicus [4] = experiment: Antiinflammatory activity in albino rat assessed as inhibition of carrageenan-induced paw edema at 0.28 mmol/kg, po administered 30 mins prior to carrageenan-challenge measured after 1 hr relative to control; format: functional; how it was run: as §1
Rattus norvegicus [5] = experiment: Antiinflammatory activity in albino rat assessed as inhibition of carrageenan-induced paw edema at 0.28 mmol/kg, po administered 30 mins prior to carrageenan-challenge measured after 3 hrs relative to control; format: functional; how it was run: as §1
Rattus norvegicus [6] = experiment: Antiinflammatory activity in albino rat assessed as inhibition of carrageenan-induced paw edema at 0.28 mmol/kg, po administered 30 mins prior to carrageenan-challenge measured after 2 hrs relative to control; format: functional; how it was run: as §1
[7] = Induction of nitric oxide release in phosphate buffer at 10^-4 M at pH 7.4 after 2 hrs by Griess colorimetric method in presence of N-acetylcysteine; format: physicochemical; details: pH 7.4, 2 h, 100 µM
How it was run: (§2)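 Final drug concentration 10^-4 M, added from DMF into 1:1 50 mM phosphate buffer (pH 7.4)/MeOH containing 5 × 10^-4 M N-acetylcysteine, at 37 °C. Nitrite read with Griess reagent after 10 min at room temperature, absorbance at 546 nm. Calibration with sodium nitrite standards (10–80 nmol/ml). Reported as mol NO per mol, n = 4 reaction mixtures.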

[8] = Induction of nitric oxide release in phosphate buffer at 10^-4 M at pH 7.4 after 3 hrs by Griess colorimetric method in presence of N-acetylcysteine; format: physicochemical; details: pH 7.4, 3 h, 100 µM; how it was run: as §2
[9] = Induction of nitric oxide release in HCl buffer at 10^-4 M at pH 1 after 1 hr by Griess colorimetric method in presence of N-acetylcysteine; format: physicochemical; details: pH 1, 1 h, 100 µM
How it was run: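 Same Griess nitrite procedure at 10^-4 M final drug with N-acetylcysteine at 37 °C, but with 0.1 N HCl (pH 1) in place of the pH 7.4 phosphate buffer. Absorbance at 546 nm against a sodium nitrite calibration curve.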

[10] = Induction of nitric oxide release in phosphate buffer at 10^-4 M at pH 7.4 after 1 hr by Griess colorimetric method in presence of N-acetylcysteine; format: physicochemical; details: pH 7.4, 1 h, 100 µM; how it was run: as §2
[11] = Induction of nitric oxide release in phosphate buffer at 10^-4 M at pH 7.4 after 4 hrs by Griess colorimetric method in presence of N-acetylcysteine; format: physicochemical; details: pH 7.4, 4 h, 100 µM; how it was run: as §2
[12] = Induction of nitric oxide release in phosphate buffer at 10^-4 M at pH 7.4 after 6 hrs by Griess colorimetric method in presence of N-acetylcysteine; format: physicochemical; details: pH 7.4, 6 h, 100 µM; how it was run: as §2
[13] = Induction of nitric oxide release in phosphate buffer at 10^-4 M at pH 7.4 after 5 hrs by Griess colorimetric method in presence of N-acetylcysteine; format: physicochemical; details: pH 7.4, 5 h, 100 µM; how it was run: as §2

Row | Activity [7] [mol/mol] | Activity [8] [mol/mol] | Activity [9] | Activity [10] [mol/mol] | Activity [11] [mol/mol] | Activity [12] [mol/mol] | Activity [13] [mol/mol] | SMILES | inhibition in vivo at 280 µmol/kg (Rattus norvegicus [1]) [%] | UI (Rattus norvegicus [2]) | inhibition in vivo at 280 µmol/kg (Rattus norvegicus [3]) [%] | inhibition in vivo at 280 µmol/kg (Rattus norvegicus [4]) [%] | inhibition in vivo at 280 µmol/kg (Rattus norvegicus [5]) [%] | inhibition in vivo at 280 µmol/kg (Rattus norvegicus [6]) [%]
1 |  |  |  |  |  |  |  | C=CCn1c(SCC(=O)Nc2ccc(C(C)=O)cc2)nnc1-c1ccccc1 | 70 | 9.3 | 63 | 48 | 54 | 52
2 | 0.2 | 0.24 | Not Active | 0.16 | 0.29 | 0.23 | 0.24 | CCn1c(SCC(=O)Nc2ccc(/C(C)=N/O)cc2)nnc1-c1ccc(OC)cc1 | 73 | 1.04 | 65 | 54 | 60 | 58
3 |  |  |  |  |  |  |  | COc1cc(-c2nnc(SCC(=O)Nc3ccc(C(C)=O)cc3)n2-c2ccccc2)cc(OC)c1OC | 68 | 4.38 | 63 | 49 | 55 | 54
4 | 0.17 | 0.2 | Not Active | 0.11 | 0.21 | 0.12 | 0.14 | CCn1c(SCC(=O)Nc2ccc(/C(C)=N/O)cc2)nnc1-c1ccccc1 | 77 | 1.18 | 66 | 54 | 65 | 57
5 |  |  |  |  |  |  |  | CCn1c(SCC(=O)Nc2ccc(C(C)=O)cc2)nnc1-c1ccc(OC)c(OC)c1 | 69 | 3.6 | 66 | 56 | 62 | 59
6 |  |  |  |  |  |  |  | COc1ccc(-c2nnc(SCC(=O)Nc3ccc(C(C)=O)cc3)n2-c2ccccc2)cc1 | 63 | 5.53 | 60 | 29 | 58 | 42
7 |  |  |  |  |  |  |  | CCn1c(SCC(=O)Nc2ccc(C(C)=O)cc2)nnc1-c1cc(OC)c(OC)c(OC)c1 | 68 | 3.34 | 64 | 46 | 54 | 50
8 | 0.14 | 0.16 | Not Active | 0.11 | 0.25 | 0.14 | 0.15 | COc1cc(-c2nnc(SCC(=O)Nc3ccc(/C(C)=N/O)cc3)n2-c2ccccc2)cc(OC)c1OC | 75 | 2.21 | 70 | 59 | 66 | 62
9 |  |  |  |  |  |  |  | C=CCn1c(SCC(=O)Nc2ccc(C(C)=O)cc2)nnc1-c1ccc(OC)cc1 | 68 | 8.66 | 66 | 50 | 52 | 51
10 | 0.19 | 0.25 | Not Active | 0.15 | 0.43 | 0.32 | 0.36 | CCn1c(SCC(=O)Nc2ccc(/C(C)=N/O)cc2)nnc1-c1ccc(OC)c(OC)c1 | 75 | 3.43 | 73 | 53 | 66 | 65
11 |  |  |  |  |  |  |  | CCn1c(SCC(=O)Nc2ccc(C(C)=O)cc2)nnc1-c1ccc(OC)cc1 | 65 | 10.52 | 62 | 51 | 57 | 54
12 |  |  |  |  |  |  |  | CCn1c(SCC(=O)Nc2ccc(C(C)=O)cc2)nnc1-c1ccccc1 | 69 | 7.12 | 66 | 50 | 56 | 53
13 | 0.17 | 0.23 | Not Active | 0.15 | 0.32 | 0.16 | 0.23 | C=CCn1c(SCC(=O)Nc2ccc(/C(C)=N/O)cc2)nnc1-c1ccc(OC)cc1 | 75 | 2.69 | 72 | 54 | 63 | 59
14 |  |  |  |  |  |  |  | C=CCn1c(SCC(=O)Nc2ccc(C(C)=O)cc2)nnc1-c1cc(OC)c(OC)c(OC)c1 | 68 | 6.49 | 64 | 48 | 55 | 54
15 | 0.15 | 0.19 | Not Active | 0.11 | 0.24 | 0.16 | 0.18 | C=CCn1c(SCC(=O)Nc2ccc(/C(C)=N/O)cc2)nnc1-c1cc(OC)c(OC)c(OC)c1 | 72 | 0.75 | 64 | 49 | 62 | 53
16 | 0.13 | 0.14 | Not Active | 0.12 | 0.22 | 0.14 | 0.15 | CCn1c(SCC(=O)Nc2ccc(/C(C)=N/O)cc2)nnc1-c1cc(OC)c(OC)c(OC)c1 | 70 | 0.83 | 61 | 29 | 70 | 49
17 | 0.2 | 0.22 | Not Active | 0.15 | 0.24 | 0.15 | 0.16 | C=CCn1c(SCC(=O)Nc2ccc(/C(C)=N/O)cc2)nnc1-c1ccccc1 | 73 | 0.64 | 71 | 61 | 73 | 63
18 |  |  |  |  |  |  |  | COc1ccc(-c2nnc(SCC(=O)Nc3ccc(C(C)=O)cc3)n2-c2ccccc2)cc1OC | 62 | 8.64 | 55 | 28 | 51 | 43
19 |  |  |  |  |  |  |  | CC(=O)c1ccc(NC(=O)CSc2nnc(-c3ccccc3)n2-c2ccccc2)cc1 | 67 | 3.38 | 63 | 41 | 62 | 49

Source: ChEMBL document CHEMBL3102806, “1,2,4-Triazole/oxime hybrids as new strategy for nitric oxide donors: Synthesis, anti-inflammatory, ulceroginicity and antiproliferative activities” (Eur J Med Chem, 2014)
